Screening results: PubChem BioAssay, Sanford-Burnham Center for Chemical Genomics
The list is a sample of the results.
Apaf-1 act: activators of human Apaf-1 apoptosome, primary screen, biochemical, DEVD-Rh110 fluorescence, uHTS. 330,000 compounds, 0.31% hits. AID 489031, 2010. Apaf-1 apoptosome caspase-3 activation; hits give low values. activity change, negative = activation, % at 20 µM;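 active means activity change at or below -40% at 20 µM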
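Assay system – biochemical Apaf-1 apoptosome reconstitution · Medium – 20 mM HEPES buffer, pH 7.5, containing CHAPS and BSA · Incubation – 30 min preincubation, 50 min reaction, room temperature · Measured by – Caspase-3-released Rh110 fluorescence, 540 nm emission, 480 nm excitation · Read-out – Caspase-3 cleavage activity downstream of Apaf-1 activation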
Rh110 interf act: Rh110 fluorescence interference by putative Apaf-1 activators, confirmation, artefact control for Apaf-1 activator project, biochemical, 20 µM. shares compounds with Apaf-1 act. quenched caspase reaction, Ex480/Em540. fluorescence interference (activity change), % at 20 µM, hits read low. 980 tested, under 10 active;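 active means mean activity change at or below -40% when tested at 20 µM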
Apaf-1 act conf2: Apaf-1 activators, single-dose retest, confirmation, biochemical, fluorescence, DEVD-Rh110, 20 µM; shares compounds with Apaf-1 act; activity change, negative = activation, % at 20 µM; reconstituted apoptosome caspase-3 activity; hits give low values; 980 compounds, 5% hits;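 active means mean activity change at or below -40%, meaning activation of 40% or more, at 20 µM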
An asterisk follows results filed as active; . = no result shown.

SMILES	Apaf-1 act	Rh110 interf act	Apaf-1 act conf2
Nc1nc2ccc(OC(F)(F)F)cc2s1	-1	.	.
Cc1ccc2ccc(C3C(=O)c4ccccc4C3=O)nc2c1	-170*	10	8
O=CNn1cnc2c(oc3nc(-c4ccccc4)cc(-c4ccco4)c32)c1=O	-116*	8	-5
CC(CS(=O)(=O)c1ccc2c(c1)NC(=O)CS2)C(=O)NCc1ccccc1Cl (stereo not given)	-158*	.	.
CCOC(=O)c1[nH]c(=O)c2ccccc2c1O	75	.	.
CCOc1cc(C(=S)N2CCOCC2)ccc1OS(=O)(=O)c1ccc(OC)cc1	-55*	-9	9
COc1ccc(N2CCN(C(c3cc(OC)ccc3OC)c3nnnn3Cc3ccco3)CC2)cc1 (stereo not given)	-258*	7	13
OC1C(O)C(O)C(O)C(O)C1O (stereo not given)	-1	.	.
Cc1ccc(N/N=C2\CC(=O)c3ccccc32)cc1Cl	76	.	.
Cc1cc(N2CCCC2)ccc1NC(=O)COc1ccccc1	52	.	.
CCOC(=O)NNc1ccc2nonc2c1[N+](=O)[O-]	96	.	.
CC(=O)Nc1ccc(NC(=O)CC2Nc3cccc4cccc(c34)NC2=O)cc1 (stereo not given)	96	.	.
CC1Cc2ccccc2N1CC(=O)Nc1ccc(S(=O)(=O)N(C)C)cc1 (stereo not given)	-444*	57	17
COc1ccc(S(=O)(=O)Nc2cccc3c2O[C@H](CN(C)Cc2ccccc2)[C@@H](C)CN([C@H](C)CO)C3=O)cc1	53	.	.
C#CCOCCOCCOCCNc1nc(N2CCN(C(=O)CCCCCCCCCCNC(=O)Cn3cc(CCCCCN)nn3)CC2)nc(N2CCN(C(=O)CCCCCCCCCCNC(=O)[C@@H]([C@H](C)O)n3cc(C)nn3)CC2)n1	49	.	.
COc1ccc(Nc2ccc(C(=O)O)cc2[N+](=O)[O-])cc1	-64*	21	15
CN1CCN(CCCN2c3ccccc3Sc3ccc(Cl)cc32)CC1	54	.	.
Cc1cccc(Oc2nc(-c3ccccn3)nc3ccccc23)c1	-553*	12	12
Cc1c(C)n(CCC(=O)O)c2ccccc12	-70*	-3	10
COCCNC(=O)c1c(N)n(-c2ccccc2)c2nc3ccccc3nc12	81	.	.
CN(C)/C=C/C(=O)c1ccc(S(=O)(=O)c2ccccc2)cc1	-61*	-2	6
COc1ccc(-c2nc(-c3ccccc3)c(-c3cccs3)[nH]2)cc1OC	-373*	2	15
COc1ccc2c(c1)OC/C(=C/c1cccs1)C2=O	-94*	5	12
COCCn1c(SCC(=O)NNC(=O)c2cc(Cl)ccc2OC)nnc1-c1ccncc1	49	.	.
N#Cc1c(NCCO)nc(NCc2ccccc2)c2c1CCN(Cc1ccccc1)C2	60	.	.
SMILES	Apaf-1 act	Rh110 interf act	Apaf-1 act conf2
CCOC(=O)N1CCN(C(=O)c2cccc(S(=O)(=O)Nc3ccc(OC)cc3)c2)CC1	51	.	.
COc1cccc(/C=C2\SC(=S)N(CCCC(=O)N3CCCCC3)C2=O)c1	-137*	11	15
COc1ccc(C2(c3ccc(OC)cc3)NC(=O)N(CC(=O)Nc3ccc(N4CCOCC4)cc3)C2=O)cc1	41	.	.
COc1ccc(C(=O)C(Sc2nnc(C)c(=O)[nH]2)c2ccc(OC)cc2)cc1 (stereo not given)	-114*	7	17
CCOC(=O)CNCCC(=O)c1ccc(Br)cc1	58	.	.
O=C1Cc2ccccc2C(=O)N1CCc1ccccc1	79	.	.
O=C1/C(=C/c2ccccn2)SC(=S)N1c1ccc(O)cc1	-47*	-1	-10
CCc1ccc2[nH]c(C(=O)Nc3ccc(Br)c(C)n3)cc2c1	-484*	3	13
CCCCC[n+]1ccn(C2=C([O-])c3ccccc3C(=O)/C2=N\S(=O)(=O)c2ccc(Br)cc2)c1	61	.	.
CC(=O)N(/N=C1\Sc2ccccc2C1=O)c1ccccc1C	90	.	.
Cc1ccc(C)c2[nH]c(=O)c(C(c3nnnn3Cc3ccccc3)N3CCc4ccccc4C3)cc12 (stereo not given)	67	.	.
CN(C)S(=O)(=O)N1CCCN(S(=O)(=O)N(C)C)CC1	-313*	0	14
O=C(NC1CC2CCCC(C1)N2S(=O)(=O)c1ccccc1)c1ccco1 (stereo not given)	42	.	.
CCN1C(=C(C#N)C#N)C=Cc2cc(C)ccc21	-49*	5	8
COc1ccc(/C=N/Nc2cc(C)nc3ccc(OC)cc23)c(OC)c1	43	.	.
COc1cc(C(=O)N2CCN(c3cccc(C)c3C)CC2)ccc1OCC(=O)N1CCOCC1	51	.	.
Cc1ccc(NC(=O)CCC(=O)OCc2ccc(Br)cc2)cc1	-46*	-17	9
Cc1oc2c(c1C(=O)NCc1cccnc1)C(=O)c1ccccc1C2=O	86	.	.
O=C(c1ccco1)[C@@H]1[C@@H]2C(=O)N(c3ccc(F)cc3)C(=O)[C@@H]2C2c3ccccc3C=CN21 (stereo not given in full)	83	.	.
O=S(=O)(/N=C/N1CCOCC1)c1ccc(Cl)cc1	43	.	.
Cc1nn(Cc2ccc(F)cc2)c(Cl)c1/C=N/NC(=O)c1cccnc1	-49*	-2	10
COc1ccc(C2CC(=O)Oc3c(C(CCN4CCCC(C)C4)c4ccc(N(C)C)cc4)c(OC)cc(OC)c32)cc1 (stereo not given)	49	.	.
S=C(NCCc1ccc(Cl)cc1)NCc1ccco1	-154*	3	15
CNC(=S)N/N=C(\C)c1ccc(C)c(C)c1	-246*	2	6
CC[C@H](C)[C@@H]1NC(=O)[C@H]([C@@H](C)CC)NC(=O)[C@@H](CC(C)C)NC(=O)[C@H](Cc2ccccc2)NC(=O)[C@H](Cc2ccccc2)NC(=O)[C@@H]2CCCN2C(=O)[C@@H]2CCCN2C(=O)[C@H](C(C)C)NC(=O)[C@H](CC(C)C)NC1=O	54	.	.
SMILES	Apaf-1 act	Rh110 interf act	Apaf-1 act conf2
COCCOc1cc(NCc2ccccc2)c2ncn(C(C)C)c2c1	68	.	.
O=C(CCc1ccccc1)NNc1cc(N2CCCCC2)nc(N2CCCCC2)n1	60	.	.
COc1cccc2c(=O)c3cccc(N)c3[nH]c12	70	.	.
CC1(C)CC(=O)c2c(-c3cccnc3)n[nH]c2C1	43	.	.
Cc1ccc(S(=O)(=O)NCCN2CCOCC2)c(C)c1C	-48*	3	9
CCOc1cc(/C=C2\C(=O)N(c3nc(-c4ccc(Br)cc4)cs3)N=C2c2ccccc2)ccc1O	53	.	.
CC12CC3CC(C)(C1)CC(N)(C3)C2	-11	.	.
O=C(NCCCn1ccnc1)c1noc2c1CCc1ccccc1-2	47	.	.
O=c1[nH]c(C2CCCN(S(=O)(=O)c3ccccc3F)C2)nc2c1nnn2Cc1ccccc1Cl (stereo not given)	41	.	.
O=C1/C(=C/Nc2ccc3c(c2)OCO3)CCc2ccccc21	45	.	.
